# Source: PubChem
# In the library only some 2.7% were active in any assay of this set; here they are far more common.
# ARFGAP1 inhibitor = inhibitors of rat ARFGAP1 GAP activity, primary screen, biochemical, fluorescence polarization, GDP tracer. ADP-ribosylation factor GTPase-activating protein 1 (Rattus norvegicus), Q62848. Arfgap1-stimulated ARF1 GTP hydrolysis, GDP FP detection. inhibition, % at 16.5 µM. 0.26% of 360,000 active. AID 651572, 2012;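 active means inhibition above a per-plate limit, mean inhibition of low control wells plus 3 SD, cut at about 25% in these data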;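 further: 0% = DMSO wells with enzyme and 100% = wells lacking Arfgap1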
# Target sequence (Q62848 1-136 limits assumed): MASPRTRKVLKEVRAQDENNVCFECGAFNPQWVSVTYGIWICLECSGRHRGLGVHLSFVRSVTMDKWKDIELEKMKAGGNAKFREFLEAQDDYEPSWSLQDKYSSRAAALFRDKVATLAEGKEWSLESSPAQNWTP
#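 Assay system: Rat Arfgap1 GAP domain (His6, aa 1-136), purified enzyme | Buffer or medium: HEPES 25 mM pH 7.5, NaCl 150 mM, MgCl2, DTT | Schedule: GTP hydrolysis reaction 2 h at 25 °C | Signal: FP of antibody-bound GDP Alexa 633 tracer, ex 620/em 688 nm | Measure: Percent inhibition of Arfgap1-stimulated GTP hydrolysis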
# PAFAH1B3 FP inh = PAFAH1B3 enzyme inhibitors, primary screen, biochemical, fluorescence polarization, human | Platelet-activating factor acetylhydrolase IB subunit alpha1 (Homo sapiens), Q15102 | recombinant PAFAH1B3, FP-rhodamine probe | inhibition, % at 3.39 µM | 0.28% of 340,000 active | AID 492972, 2010;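 active means inhibition above the screen-wide average of all tested compounds plus 3 SD, cut at about 25% in these data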;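 further: 0% = enzyme with DMSO only and 100% = wells lacking PAFAH1B3 protein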
# pPAFAH FP inh = pPAFAH enzyme inhibitors, primary screen, biochemical, fluorescence polarization, human; recombinant pPAFAH, FP-rhodamine probe fluorescence polarization; inhibition, % at 3.39 µM; AID 463082, 2010; Platelet-activating factor acetylhydrolase (Homo sapiens), Q13093; 1.5% of 330,000 active;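 active means inhibition above the mean inhibition across the screen plus 3 SD, cut at about 25% in these data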;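 further: inhibitors block binding of the rhodamine activity-based probe so polarization drops; 0% = enzyme with DMSO and 100% = wells lacking pPAFAH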
# PAFAH1B2 inh = PAFAH1B2 enzyme inhibitors, primary screen, biochemical, fluorescence polarization, human; recombinant PAFAH1B2, FP-rhodamine activity probe; 1.2% of 340,000 active; Platelet-activating factor acetylhydrolase IB subunit alpha2 (Homo sapiens), P68402; inhibition, % at 3.39 µM; AID 492953, 2010;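 active means inhibition above the mean of all tested compounds plus 3 SD, cut at about 24% in these data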;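 further: 0% = enzyme with DMSO and 100% = wells lacking PAFAH1B2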
# Target sequence (P68402 whole entry, looked up): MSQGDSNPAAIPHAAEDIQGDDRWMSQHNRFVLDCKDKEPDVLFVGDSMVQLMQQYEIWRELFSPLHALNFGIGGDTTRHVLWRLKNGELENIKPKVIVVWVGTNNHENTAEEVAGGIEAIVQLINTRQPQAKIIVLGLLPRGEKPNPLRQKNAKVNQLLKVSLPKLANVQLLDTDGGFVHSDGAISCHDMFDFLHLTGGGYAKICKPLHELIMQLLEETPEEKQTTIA
# PAFAH2 FP inh = PAFAH2 enzyme inhibitors, primary screen, biochemical, fluorescence polarization, human; Platelet-activating factor acetylhydrolase 2, cytoplasmic (Homo sapiens), Q99487; 0.99% of 340,000 active; recombinant PAFAH2, FP-rhodamine activity probe; inhibition, % at 3.39 µM;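 active means inhibition above the mean over all tested compounds plus 3 SD, cut at about 30% in these data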;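 further: inhibitors block probe labeling of enzyme so polarization drops; 0% = enzyme with DMSO and 100% = wells lacking PAFAH2 protein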
# ASAP1 inh = inhibitors of human ASAP1 ArfGAP activity, primary screen, biochemical, fluorescence polarization. Arf-GAP with SH3 domain, ANK repeat and PH domain-containing protein 1 (Homo sapiens), …. ASAP1-stimulated ARF1 GTP hydrolysis, GDP FP detection. inhibition, % at 16.5 µM. 0.19% of 360,000 active; in the data active means inhibition above about 25%;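 further: 0% = vehicle with enzyme and substrate and 100% = no enzyme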
# PAFAH2 confirm = PAFAH2 enzyme inhibitors, confirmation, biochemical, fluorescence polarization, human; shares compounds with PAFAH2 FP inh; recombinant PAFAH2, FP-rhodamine activity probe; inhibition, % at 3.39 µM; 65% of 2,300 active;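 active means mean inhibition over three repeats above a set limit taken from the earlier primary screen, cut at about 30% in these data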;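 further: inhibitor blocks binding of rhodamine activity probe so polarization falls; 0% = enzyme with DMSO and 100% = wells lacking PAFAH2 protein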
# Numbers without * were called inactive; / = no result given.
SMILES,ARFGAP1 inhibitor,PAFAH1B3 FP inh,pPAFAH FP inh,PAFAH1B2 inh,PAFAH2 FP inh,ASAP1 inh,PAFAH2 confirm
Cc1cc(C)cc(NC(=O)COC(=O)c2ccc(CN3CCCC3=O)cc2)c1,12.0,-1.9,14.0,4.7,86.1*,23.4,85.2*
CC1=NOC(=O)/C1=C\c1ccc(-c2cccc(Cl)c2)o1,/,8.0,6.7,8.8,31.3*,/,22.6
Cc1ccc(C(=O)OCC(=O)Nc2sc3c(c2C#N)CCCCC3)cc1NC(=O)c1ccco1,5.3,-10.8,0.4,-8.9,-7.6,-3.5,/
O=[N+]([O-])c1ccccc1S(=O)(=O)Nc1cccc(-c2ccc(N3CCCC3)nn2)c1,-1.1,2.6,3.1,2.0,108.7*,-10.8,4.3
CC1CCC(NC(=O)COC(=O)c2ccco2)CC1 (stereo not drawn),10.0,-0.2,-5.2,5.6,66.9*,5.9,64.8*
CC1CC1C(=O)OCC(=O)Nc1cccc(S(=O)(=O)NC2=NCCCCC2)c1 (stereo not drawn),7.9,5.7,5.0,4.4,33.6*,3.3,20.3
O=C(COC(=O)c1cc2ccccc2cc1O)NC1CCCCC1,2.8,5.1,8.0,2.6,47.7*,1.0,33.4*
O=C(COC(=O)c1cc(Br)ccc1O)NC1CCCCCC1,-3.2,12.9,6.1,1.2,24.7,-0.3,/
O=C(NCC1CCCO1)C(c1ccncc1)N(Cc1cccs1)C(=O)Cn1nnc(-c2ccc(F)cc2)n1 (stereo not drawn),14.8,4.6,0.5,4.6,5.4,-6.3,/
O=C(COC(=O)c1ccc2ncsc2c1)Nc1ncc(Cl)cc1Cl,8.5,-4.2,-1.0,2.2,31.1*,7.2,25.2
CC(C)c1cc(C(=O)O)n(-c2ccccc2)n1,11.1,2.5,3.4,10.5,-3.0,10.6,/
Cc1ccc(NC(=O)C(=O)NCCN2CCN(S(C)(=O)=O)CC2)cc1C,-1.3,5.9,3.2,4.4,0.7,0.1,/
CC(Oc1ccccc1)C(=O)N1CCC2(CC1)Oc1ccc(F)cc1C(=O)C21CC(c2ccccc2)=NO1 (stereo not drawn),1.0,-2.1,-0.9,-6.5,-4.8,-1.9,/
CCc1ccc(/C=C2\Oc3c(ccc(O)c3CN3CCN(C)CC3)C2=O)cc1,17.6,5.5,1.5,6.5,57.9*,15.7,53.1*
O=C(N[C@H](C(=O)N1CCC[C@H]1C(=O)NCCc1ccccc1Cl)c1ccccc1)c1cccs1,10.7,/,/,/,/,-7.1,/
Cc1cc(C)c(S(=O)(=O)N2CCC(C(=O)NCc3ccncc3)CC2)c(C)c1,-2.5,1.4,-1.5,-5.9,101.3*,13.4,-0.5
CN(C)S(=O)(=O)c1ccc(Cl)c(NC(=O)COC(=O)c2ccc3c(c2)NC(=O)CS3)c1,12.6,0.8,0.2,1.2,48.1*,5.0,40.1*
COc1ccc(-c2n[nH]nc2C2=CC(=O)CC(C)(C)C2)cc1,21.9,/,/,/,/,-7.9,/
O=C(COC(=O)C1CC2C=CC1C2)NCc1ccc(F)cc1 (stereo not drawn),8.7,2.5,10.0,3.5,22.1,-12.5,/
COc1cc(/C=C/C(=O)OCC(=O)N2CCC(C)CC2)ccc1O,-5.0,1.0,4.9,3.2,56.4*,1.5,45.1*
CCOc1cc(C(=O)N2CCC(CC3CC(c4ccccc4)=NO3)(C(=O)NCc3ccc(OC)cc3)CC2)cc(OCC)c1OCC (stereo not drawn),-4.0,-2.2,8.4,9.4,30.5*,21.1,-6.3
COc1ccccc1OCCC(=O)OCC(=O)Nc1cc(S(=O)(=O)N(C)C)ccc1Cl,4.4,5.0,21.6,1.9,-3.1,-4.3,/
Cc1ccc(C(=O)OCC(=O)Nc2ccc(N(C)C)cc2)cc1NC(=O)c1ccco1,6.2,2.6,0.7,-2.4,40.5*,-10.4,34.6*
CCCCNC(=O)/C(=C/c1ccccc1)NC(C)=O,6.5,-4.1,-2.1,-0.2,-11.2,-4.3,/
